Measurements published in article PMC4334291 (Journal of Chemical Information and Modeling, 2014).

Key:
E. coli BL21 = experiment: Bacterial growth assay, E. coli BL21; type: cell-based; conditions: 100 μM, 4 and 8 h
Summary of the method: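 E. coli BL21 grown overnight at 37 °C and 300 rpm in 0.5% yeast extract, 1% tryptone, 0.5% NaCl (pH 7.0), then diluted 10×. Grown at 37 °C and 300 rpm with test compound at 100 μM, 0.3% DMSO (negative control) or ampicillin 100 μM (positive control). A595 read at 4, 6 and 8 h. Four independent experiments, mean ± SEM, Dunnett's test.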

SH-SY5Y cells = experiment: Mammalian cells growth/toxicity assay; type: cell-based, human; conditions: data not shown; 2 days
[1] = tested on: S. epidermidis ATCC 12228; experiment: Bacterial growth assay, S. epidermidis; type: cell-based, Staphylococcus epidermidis; conditions: 100 μM, after 6 h
Summary of the method: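 Overnight culture at 37 °C and 300 rpm in 1% peptone, 1% beef extract, 0.5% NaCl (pH 7.1), diluted 15×. Grown at 37 °C and 300 rpm with test compound at 100 μM, 0.3% DMSO (negative control) or ampicillin 100 μg/mL (positive control). A595 read at 6 h. Four independent experiments, mean ± SEM, Bonferroni all-pair comparison.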

E. coli JM109 = experiment: Bacterial growth assay, E. coli JM109; type: cell-based; conditions: data not shown
Summary of the method: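 JM109 culture handled as follows: overnight growth at 37 °C, 300 rpm, in 0.5% yeast extract/1% tryptone/0.5% NaCl medium (pH 7.0), then 10× dilution. Incubated at 37 °C, 300 rpm, in medium with test compound, 0.3% DMSO as negative control or ampicillin as positive control. Culture absorbance at 595 nm read after 4, 6 and 8 h.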

MDCK cells = experiment: Mammalian cells growth/toxicity assay; type: cell-based, Canine; conditions: 30 μM, 1 day
Summary of the method: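 MDCK cells kept in DMEM with 10% FBS, penicillin/streptomycin and 2 mM L-glutamine. Seeded at 5.0 × 10^3 cells/well for 6 h (37 °C, 5% CO2), then starved overnight in 0.25% FBS DMEM. Exposed for 1 day to test compound at 30 μM or ampicillin 30 μM (negative control). CCK-8 added; A450 of WST-8 formazan read after 3 h. Four independent experiments, mean ± SEM, Dunnett's test.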

wild-type saDHFR = wild-type saDHFR (Staphylococcus aureus, UniProt P0A017); experiment: S. aureus DHFR enzymatic assay; type: biochemical
Solubility in DMSO = type: physicochemical; conditions: at 100 μM in DMSO

Solubility in DMSO (Solubility in DMSO) | SMILES | Inhibitory effect on the growth of E. coli BL21 (E. coli BL21) | Cell death induced in SH-SY5Y cells (SH-SY5Y cells) | Inhibitory effect on the growth of S. epidermidis [1] | Inhibitory effect on the growth of E. coli JM109 (E. coli JM109) | Toxic effects on MDCK cells (MDCK cells) | IC50 (wild-type saDHFR)
– | O=C(O)CN1C(=O)C(=C2C(=O)N(Cc3ccc(Cl)cc3)c3ccccc32)SC1=S [KB1, {5-[1-(4-chlorobenzyl)-2-oxo-1,2-dihydro-3H-indol-3-ylidene]-4-oxo-2-thioxo-1,3-thiazolidin-3-yl}acetic acid] | did not show inhibitory effects | 43.3% | strong inhibitory effects | did not show inhibitory effects | did not show any toxic effects | –
– | O=C(O)CCCN1C(=O)C(=C2C(=O)N(Cc3ccc(Cl)cc3)c3ccccc32)SC1=S [KBS1, 4-{5-[1-(4-chlorobenzyl)-2-oxo-1,2-dihydro-3H-indol-3-ylidene]-4-oxo-2-thioxo-1,3-thiazolidin-3-yl}butanoic acid] | no inhibitory effects | 35.4–52.1% | significant inhibitory effects | no inhibitory effects | weak toxic effect | 460 ± 170 nM
not soluble | Cc1ccc(CN2C(=O)C(=C3SC(=S)N(CC(=O)O)C3=O)c3ccccc32)cc1 [KBS2, {5-[1-(4-methylbenzyl)-2-oxo-1,2-dihydro-3H-indol-3-ylidene]-4-oxo-2-thioxo-1,3-thiazolidin-3-yl}acetic acid] | – | – | – | – | – | –
– | O=C(O)CN1C(=O)C(=C2C(=O)N(Cc3ccccc3Cl)c3ccccc32)SC1=S [KBS3, {5-[1-(2-chlorobenzyl)-2-oxo-1,2-dihydro-3H-indol-3-ylidene]-4-oxo-2-thioxo-1,3-thiazolidin-3-yl}acetic acid] | no inhibitory effects | 35.4–52.1% | significant inhibitory effects | no inhibitory effects | did not exhibit toxic effects | –
– | O=C(O)CCN1C(=O)C(=C2C(=O)N(Cc3ccc(F)cc3)c3ccccc32)SC1=S [KBS4, 3-{5-[1-(4-fluorobenzyl)-2-oxo-1,2-dihydro-3H-indol-3-ylidene]-4-oxo-2-thioxo-1,3-thiazolidin-3-yl}propanoic acid] | no inhibitory effects | 35.4–52.1% | significant inhibitory effects | no inhibitory effects | did not exhibit toxic effects | –
– | CCOCCCN1C(=O)C(=C2C(=O)N(Cc3ccc(Cl)cc3)c3ccccc32)SC1=S [KBS5, 1-(4-chlorobenzyl)-3-[3-(3-ethoxypropyl)-4-oxo-2-thioxo-1,3-thiazolidin-5-ylidene]-1,3-dihydro-2H-indol-2-one] | – | – | inactive | – | – | –
